Laboratory results published in ChEMBL document CHEMBL4665798, “Novel Human Urate Transporter 1 Inhibitors as Hypouricemic Drug Candidates with Favorable Druggability” (J Med Chem, 2020).

Experiments:
[1] = Sub-acute toxicity in Kunming mouse assessed as edema in proximal tubule at 50 mg/kg, po administered as single dose every other day for 14 days by H and E staining based assay; format: organism-based; conditions: in vivo, 336 h, time 14 day
Outline: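 Kunming mice, n = 4 per sex, fasted 12 h. Dosed orally on D0, D2, D4, D6, D8, D10 and D12; controls received an equal volume of vehicle. Weighed before each dose. Killed at D14; heart, liver, spleen, lung and kidney taken for haematoxylin and eosin staining.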

[2] = system: Mus musculus; experiment: Hypouricemic activity in Kunming mouse model of xanthine/potassium oxonate-induced acute hyperuricemia assessed as decrease in serum uric acid level at 2 mg/kg administered 3 hrs prior to xanthine/potassium oxonate and measured after 6 hrs relative to control; format: functional; parameters: scale not given: the % may be the effect or the level left; conditions: time 9 hrs
Outline: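 Male Kunming mice, hyperuricemia induced by intragastric xanthine plus subcutaneous potassium oxonate (0.2 mL each). […] Groups: normal vehicle, untreated model, active control, test. Serum uric acid measured. Decrease ratio = (model SUA − compound SUA)/(model SUA − vehicle SUA).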

[3] = target: T1, Solute carrier family 22 member 12 (Homo sapiens, UniProt Q96S37); experiment: Inhibition of human URAT1 expressed in HEK293T cells assessed as reduction in [14C]uric acid uptake preincubated for 15 mins followed by [14C]uric acid addition by liquid scintillation counting method; format: cell-based
T1 sequence (Q96S37 whole entry): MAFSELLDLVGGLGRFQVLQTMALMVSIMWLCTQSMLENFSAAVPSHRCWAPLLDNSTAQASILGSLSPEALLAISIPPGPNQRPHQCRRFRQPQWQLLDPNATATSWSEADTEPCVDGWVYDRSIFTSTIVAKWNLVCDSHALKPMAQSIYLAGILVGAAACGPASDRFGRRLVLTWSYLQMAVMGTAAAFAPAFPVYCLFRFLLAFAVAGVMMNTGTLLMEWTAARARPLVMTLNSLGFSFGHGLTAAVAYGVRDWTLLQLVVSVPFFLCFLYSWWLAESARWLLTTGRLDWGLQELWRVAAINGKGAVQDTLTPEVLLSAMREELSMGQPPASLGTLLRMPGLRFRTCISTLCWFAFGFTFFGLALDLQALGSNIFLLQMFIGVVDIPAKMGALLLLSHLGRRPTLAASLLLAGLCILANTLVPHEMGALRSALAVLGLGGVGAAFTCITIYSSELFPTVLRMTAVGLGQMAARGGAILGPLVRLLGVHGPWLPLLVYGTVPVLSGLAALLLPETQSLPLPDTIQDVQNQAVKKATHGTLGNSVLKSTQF

[4] = Sub-acute toxicity in Kunming mouse assessed as lethargy at 50 mg/kg, po administered once every second day for 14 days; format: organism-based; conditions: in vivo, 336 h, time 14 day
[5] = Sub-acute toxicity in Kunming mouse assessed as congestion in hepatic central vein at 50 mg/kg, po administered as single dose every other day for 14 days by H and E staining based assay; format: organism-based; conditions: in vivo, 336 h, time 14 day
[6] = Tmax in Sprague-Dawley rat at 20 mg/kg, po by LC-MS analysis; format: ADME, organism-based; conditions: in vivo
[7] = AUC (0 to infinity) in Sprague-Dawley rat at 20 mg/kg, po by LC-MS analysis; format: ADME, organism-based; parameters: route oral, time infinity, dose 20 mg/kg; conditions: in vivo
[8] = Acute toxicity in Kunming mouse assessed as death at 500 mg/kg, ig measured for 1 week; format: organism-based; conditions: in vivo, po, 168 h, time 1 weeks
[9] = Sub-acute toxicity in Kunming mouse assessed as death at 50 mg/kg, po administered once every second day for 14 days; format: organism-based; conditions: in vivo, 336 h, time 14 day
[10] = Sub-acute toxicity in Kunming mouse assessed as ballooning degeneration of liver at 50 mg/kg, po administered as single dose every other day for 14 days by H and E staining based assay; format: organism-based; conditions: in vivo, 336 h, time 14 day
[11] = Sub-acute toxicity in Kunming mouse assessed as hepatocellular condensation of liver at 50 mg/kg, po administered as single dose every other day for 14 days by H and E staining based assay; format: organism-based; conditions: in vivo, 336 h, time 14 day
[12] = Half-life in Sprague-Dawley rat at 20 mg/kg, po by LC-MS analysis; format: ADME, organism-based; conditions: in vivo
[13] = Clearance in Sprague-Dawley rat at 1 mg/kg, iv by LC-MS analysis; format: ADME, organism-based; conditions: in vivo
[14] = Acute toxicity in Kunming mouse assessed as induction of abnormal behaviors by measuring clonic convulsion at 500 mg/kg, ig; format: organism-based; conditions: in vivo, po
[15] = MRT (0 to infinity) in Sprague-Dawley rat at 20 mg/kg, po by LC-MS analysis; format: ADME, organism-based; conditions: in vivo
[16] = Acute toxicity in female Kunming mouse assessed as change in body weight at 500 mg/kg, ig measured for 1 week; format: organism-based; conditions: in vivo, po, 168 h, time 1 weeks
[17] = AUC (0 to t) in Sprague-Dawley rat at 1 mg/kg, iv by LC-MS analysis; format: ADME, organism-based; parameters: dose 1 mg/kg; conditions: in vivo
[18] = species on record: Rattus norvegicus; experiment: Hypouricemic activity in rat model of xanthine/potassium oxonate-induced acute hyperuricemia assessed as decrease in serum uric acid level relative to control; format: functional; parameters: scale not given: the % may be the effect or the level left
[19] = Sub-acute toxicity in Kunming mouse assessed as appearance of ruffled fur at 50 mg/kg, po administered once every second day for 14 days; format: organism-based; conditions: in vivo, 336 h, time 14 day
[20] = Acute toxicity in male Kunming mouse assessed as change in body weight at 500 mg/kg, ig measured for 1 week; format: organism-based; conditions: in vivo, po, 168 h, time 1 weeks
[21] = Sub-acute toxicity in female Kunming mouse assessed as increase in body weight at 50 mg/kg, po administered once every second day for 14 days; format: organism-based; conditions: in vivo, 336 h, time 14 day
[22] = Sub-acute toxicity in Kunming mouse assessed as anorexia at 50 mg/kg, po administered once every second day for 14 days; format: organism-based; conditions: in vivo, 336 h, time 14 day
[23] = AUC (0 to t) in Sprague-Dawley rat at 20 mg/kg, po by LC-MS analysis; format: ADME, organism-based; parameters: dose 20 mg/kg; conditions: in vivo
[24] = Sub-acute toxicity in Kunming mouse assessed as hydropic degeneration of hepatocytes at 50 mg/kg, po administered as single dose every other day for 14 days by H and E staining based assay; format: organism-based; conditions: in vivo, 336 h, time 14 day
[25] = Sub-acute toxicity in male Kunming mouse assessed as increase in body weight at 50 mg/kg, po administered once every second day for 14 days; format: organism-based; conditions: in vivo, 336 h, time 14 day
[26] = Cmax in Sprague-Dawley rat at 20 mg/kg, po by LC-MS analysis; format: ADME, organism-based; parameters: route oral, dose 20 mg/kg; conditions: in vivo
[27] = AUC (0 to infinity) in Sprague-Dawley rat at 1 mg/kg, iv by LC-MS analysis; format: ADME, organism-based; parameters: time infinity, route intravenous, dose 1 mg/kg; conditions: in vivo
[28] = MRT (0 to infinity) in Sprague-Dawley rat at 1 mg/kg, iv by LC-MS analysis; format: ADME, organism-based; conditions: in vivo
[29] = Acute toxicity in Kunming mouse assessed as induction of abnormal behaviors by measuring anorexia at 500 mg/kg, ig; format: organism-based; conditions: in vivo, po
[30] = Half-life in Sprague-Dawley rat at 1 mg/kg, iv by LC-MS analysis; format: ADME, organism-based; conditions: in vivo
[31] = Oral bioavailability in Sprague-Dawley rat at 20 mg/kg by LC-MS analysis; format: ADME, organism-based; conditions: in vivo
[32] = Acute toxicity in Kunming mouse assessed as induction of abnormal behaviors by measuring lethargy at 500 mg/kg, ig; format: organism-based; conditions: in vivo, po
[33] = Sub-acute toxicity in Kunming mouse assessed as clonic convulsion at 50 mg/kg, po administered once every second day for 14 days; format: organism-based; conditions: in vivo, 336 h, time 14 day
[34] = target: T2, Solute carrier family 2, facilitated glucose transporter member 9 (Homo sapiens, UniProt Q9NRM0); experiment: Inhibition of GLUT9 (unknown origin)
T2 sequence (Q9NRM0 whole entry): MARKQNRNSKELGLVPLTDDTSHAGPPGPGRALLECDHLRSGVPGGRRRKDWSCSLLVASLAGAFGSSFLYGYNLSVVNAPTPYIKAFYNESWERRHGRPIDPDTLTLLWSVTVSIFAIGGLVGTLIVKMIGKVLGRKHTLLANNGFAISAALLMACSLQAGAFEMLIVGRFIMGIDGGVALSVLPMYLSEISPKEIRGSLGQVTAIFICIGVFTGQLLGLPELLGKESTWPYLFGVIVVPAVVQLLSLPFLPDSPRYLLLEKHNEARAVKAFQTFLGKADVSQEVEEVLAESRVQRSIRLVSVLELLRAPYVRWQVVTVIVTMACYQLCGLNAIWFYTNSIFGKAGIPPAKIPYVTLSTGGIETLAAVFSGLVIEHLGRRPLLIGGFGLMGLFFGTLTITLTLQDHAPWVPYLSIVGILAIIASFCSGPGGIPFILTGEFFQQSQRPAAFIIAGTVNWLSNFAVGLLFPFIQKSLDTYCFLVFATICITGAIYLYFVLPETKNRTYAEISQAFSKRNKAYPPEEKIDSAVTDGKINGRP

O=C(O)C1(Sc2nc3ncccc3n2-c2ccc(C3CC3)c3ccccc23)CCC1
Activity [1]: Toxic | Activity [2]: 62.18%

CC(Sc1nc2cccnc2n1-c1ccc(C2CC2)c2ccccc12)C(=O)O (centres undefined)
Activity [2]: 42.06% | IC50 [3]: > 30 µM

CC(Sc1nc2cnccc2n1-c1ccc(C2CC2)c2ccccc12)C(=O)O (racemic)
Activity [4]: Non-Toxic | Activity [5]: Non-Toxic | Tmax [6]: 0.5 h | AUC(0-inf) [7]: 65100 ng·h/mL | Activity [8]: Non-Toxic | Activity [9]: Non-Toxic | Activity [10]: Non-Toxic | Activity [11]: Non-Toxic | half-life [12]: 3.1 h | clearance [13]: 5.3 mL/min/kg | Activity [14]: Non-Toxic | MRT inf [15]: 4.6 h | Activity [16]: Non-Toxic | Activity [2]: 89.62% | AUC(0-t) [17]: 3110 ng·h/mL | Activity [18]: 81.42% | Activity [19]: Non-Toxic | Activity [20]: Non-Toxic | Activity [21]: Non-Toxic | Activity [22]: Non-Toxic | AUC(0-t) [23]: 58200 ng·h/mL | Activity [24]: Non-Toxic | Activity [25]: Non-Toxic | Cmax [26]: 21600 ng/mL | AUC(0-inf) [27]: 3320 ng·h/mL | MRT inf [28]: 2.86 h | Activity [29]: Non-Toxic | IC50 [3]: 6.14 µM | half-life [30]: 2.3 h | bioavailability [31]: 93.6% | Activity [32]: Non-Toxic | Activity [33]: Non-Toxic

COC(=O)C(C)Sc1nc2cnccc2n1-c1ccc(C#N)c2ccccc12 (centres undefined)
Activity [2]: 17.9%

CCOC(=O)CCCSc1nc2ncccc2n1-c1ccc(C2CC2)c2ccccc12
Activity [2]: 33.6%

N#Cc1ccc(-n2c(SC3(C(=O)O)CCC3)nc3cnccc32)c2ccccc12
Activity [2]: 27.36%

CCOC(=O)CSc1nc2cccnc2n1-c1ccc(C2CC2)c2ccccc12
Activity [2]: 41.96%

COC(=O)CCCSc1nc2ncccc2n1-c1ccc(C#N)c2ccccc12
Activity [2]: 7.17%

CC(Sc1nc2cccnc2n1-c1cccc2ccccc12)C(=O)O (centres undefined)
Activity [2]: -1.78%

Cc1cc(C)c(-n2c(SC(C)C(=O)O)nc3cccnc32)c(C)c1 (centres undefined)
Activity [2]: 37.04%

COC(=O)CCCSc1nc2cnccc2n1-c1ccc(C#N)c2ccccc12
Activity [2]: 8.96%

O=C(O)CSc1nc2cnccc2n1-c1ccc(C2CC2)c2ccccc12
Activity [2]: 42.17%

O=C(CSc1nnc(Br)n1-c1ccc(C2CC2)c2ccccc12)NS(=O)(=O)c1ccc(Cl)cc1
Activity [2]: 76.46%

Cc1cc(C)c(-n2c(SCCCC(=O)O)nc3cccnc32)c(C)c1
Activity [2]: 13.05%

C[C@@H](Sc1nc2ncccc2n1-c1ccc(C2CC2)c2ccccc12)C(=O)O (stereo in doubt; 44d)
Activity ([2]; 2 mg/kg): 98.04%

CCOC(=O)CCCSc1nc2cnccc2n1-c1ccc(C2CC2)c2ccccc12
Activity [2]: 47.37%

CCOC(=O)C1(Sc2nc3cnccc3n2-c2ccc(C3CC3)c3ccccc23)CCC1
Activity [2]: 41.35%

CC(C)(Sc1nc2ncccc2n1-c1ccc(C#N)c2ccccc12)C(=O)O
Activity [2]: 3.67%

O=C(O)CCCSc1nc2cnccc2n1-c1ccc(C2CC2)c2ccccc12
Activity [2]: 56.26%

O=C(CSc1nnc(Br)n1-c1ccc(C2CC2)c2ccccc12)NS(=O)(=O)c1ccc(F)cc1
Activity [2]: 75.17%

O=C(CSc1nnc(Br)n1-c1ccc(C2CC2)c2ccccc12)NS(=O)(=O)c1ccc(F)cc1F
Activity [2]: 93.78% | IC50 [34]: 32.2 µM | IC50 [3]: 7.29 µM

CCOC(=O)CSc1nc2ncccc2n1-c1ccc(C2CC2)c2ccccc12
Activity [2]: 33.56%

CCOC(=O)CSc1nc2cccnc2n1-c1c(C)cc(C)cc1C
Activity [2]: -2.2%

CC(C)S(=O)(=O)NC(=O)CSc1nnc(Br)n1-c1ccc(C2CC2)c2ccccc12
Activity [2]: 11.99%

C[C@H](Sc1nc2ncccc2n1-c1ccc(C2CC2)c2ccccc12)C(=O)O (stereo in doubt; 44c)
Activity ([2]; 2 mg/kg): 31.02%

CC(C)(Sc1nc2ncccc2n1-c1ccc(C2CC2)c2ccccc12)C(=O)O
Activity [2]: 11.47%

N#Cc1ccc(-n2c(SCCCC(=O)O)nc3cnccc32)c2ccccc12
Activity [2]: 11.19%

CC(Sc1nc2cnccc2n1-c1ccc(C#N)c2ccccc12)C(=O)O (centres undefined)
Activity [2]: 27.84%

O=C(O)CSc1nc2cccnc2n1-c1ccc(C2CC2)c2ccccc12
Activity [2]: 43.69%
